According to ChEMBL document CHEMBL1138329, “Pharmacokinetic/pharmacodynamic model-guided identification of hypoxia-selective 1,2,4-benzotriazine 1,4-dioxides with antitumor activity: the role of extravascular transport” (J Med Chem, 2007):

Key:
[1] = AUC in CD1 mouse at 1000 umol/kg, ip; type: ADME, organism-based; conditions: plasma
How it was run: (§1)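 Single i.p. dose to CD-1 homozygous nude mice, drug as HCl salt in 0.9% saline, 5% DMSO/saline or lactate buffer (pH 4.0). Plasma total drug measured by HPLC at 75 or 100% of MTD (MTD from 1.33-fold dose steps, 6 mice). Noncompartmental analysis gave AUC, Cmax and t1/2.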

[2] = test system: HT-29; assay: Antitumor activity against human HT29 cells implanted in CD1 mouse assessed as clonogenic survival at 1000 umol/kg, ip after 18 hrs relative to control; type: functional
How it was run: (§2)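 HT29 xenografts in CD-1 homozygous nude mice; single i.p. dose of drug alone, formulated as the HCl salt in 0.9% saline, 5% DMSO/saline or lactate buffer (pH 4.0). Tumors excised 18 h later, dissociated to single-cell suspensions and plated. Clonogens/g of tumor counted; surviving fraction = treated/control clonogens/g.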

[3] = test system: SiHa; assay: Ratio of IC50 for SiHa cells under oxic conditions to hypoxic conditions after 4 hrs; type: functional, Homo sapiens
[4] = test system: Mus musculus; assay: Toxicity in ip dosed CD1 mouse; type: organism-based; conditions: in vivo
How it was run: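 MTD in CD-1 homozygous nude mice after single i.p. doses (HCl salts in saline, 5% DMSO/saline or lactate buffer pH 4.0), escalated in 1.33-fold increments. MTD taken as the highest dose causing no death, no body weight loss >15% and no other severe morbidity in any of 6 mice.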

[5] = test system: HT-29; assay: Ratio of IC50 for HT29 cells under oxic conditions to hypoxic conditions after 4 hrs; type: functional, Homo sapiens
[6] = test system: HT-29; assay: Antitumor activity against human HT29 cells implanted in CD1 mouse at 1000 umol/kg, ip administered 5 mins after irradiation by excision assay relative to radiation alone; type: functional
How it was run: (§3)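 Hypoxic-cell excision assay in HT29 xenografts in CD-1 homozygous nude mice. Mice received 20 Gy γ radiation to sterilize oxic tumor cells, then a single i.p. drug dose (HCl salt in saline, 5% DMSO/saline or pH 4.0 lactate buffer) 5 min later. Tumors excised at 18 h and plated for clonogens/g. Log cell kill = log(clonogens/g, radiation only) − log(clonogens/g, radiation plus drug).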

[7] = Half life in CD1 mouse at 1000 umol/kg, ip; type: ADME, organism-based; conditions: in vivo; how it was run: as §1
[8] = test system: HT-29; assay: Effect on human HT29 cells under hypoxic conditions assessed as drug level causing 10% clonogenic survival; type: functional
How it was run: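 HT29 suspensions (1 or 2 × 10^6 cells/mL) in serum-free medium were stirred under 5% CO2/95% N2 for 90 min. Drug was added from deoxygenated DMSO stock at a level giving about 10% survival at 1 h, and samples were taken up to 3 h. Clonogenic survival (14 days, methylene blue) was fitted with the HPLC concentration–time data, and the 10% survival exposure was interpolated.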

[9] = Cmax in CD1 mouse at 1000 umol/kg, ip; type: ADME, organism-based; set-up: dose 1000 umol/kg, route intraperitoneal; conditions: in vivo; how it was run: as §1
[10] = test system: SiHa; assay: Cytotoxicity against human SiHa cells under hypoxic conditions after 4 hrs; type: functional, cell-based
[11] = Solubility in culture medium in presence of 5% fetal calf serum; type: physicochemical; conditions: culture medium with 5% fetal calf serum
[12] = test system: HT-29; assay: Cytotoxicity against human HT29 cells under hypoxic conditions after 4 hrs; type: functional, cell-based; conditions: HT-29, 4 h
[13] = Cmax in CD1 mouse at 237 umol/kg, ip; type: ADME, organism-based; set-up: dose 237 umol/kg, route intraperitoneal; conditions: in vivo; how it was run: as §1
[14] = AUC in CD1 mouse at 237 umol/kg, ip; type: ADME, organism-based; conditions: plasma; how it was run: as §1
[15] = Half life in CD1 mouse at 237 umol/kg, ip; type: ADME, organism-based; conditions: in vivo; how it was run: as §1
[16] = AUC in CD1 mouse at 750 umol/kg, ip; type: ADME, organism-based; conditions: plasma; how it was run: as §1
[17] = test system: HT-29; assay: Antitumor activity against human HT29 cells implanted in CD1 mouse at 750 umol/kg, ip administered 5 mins after irradiation by excision assay relative to radiation alone; type: functional; how it was run: as §3
[18] = Cmax in CD1 mouse at 750 umol/kg, ip; type: ADME, organism-based; set-up: dose 750 umol/kg, route intraperitoneal; conditions: in vivo; how it was run: as §1
[19] = test system: HT-29; assay: Antitumor activity against human HT29 cells implanted in CD1 mouse assessed as clonogenic survival at 750 umol/kg, ip after 18 hrs relative to control; type: functional; how it was run: as §2
[20] = Half life in CD1 mouse at 750 umol/kg, ip; type: ADME, organism-based; conditions: in vivo; how it was run: as §1
[21] = test system: HT-29; assay: Diffusion coefficient, D in HT29 multicellular layers; type: ADME, cell-based; conditions: human
How it was run: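 HT29 multicellular layers were grown 3 days on collagen-coated Teflon membranes, equilibrated 60 min under 95% O2/5% CO2 at 37 °C, then placed in a diffusion chamber. Donor and receiver were sampled up to 5 h and assayed by HPLC. D came from fitting both profiles to a Fickian model with membrane and MCL in series, corrected by support-only Ds.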

[22] = test system: HT-29; assay: Antitumor activity against human HT29 cells implanted in CD1 mouse assessed as clonogenic survival at 316 umol/kg, ip after 18 hrs relative to control; type: functional; how it was run: as §2
[23] = Protein binding in mouse plasma by equilibrium dialysis; type: ADME, cell-free; conditions: read-out: PPB (converted)
[24] = Cmax in CD1 mouse at 316 umol/kg, ip; type: ADME, organism-based; set-up: dose 316 umol/kg, route intraperitoneal; conditions: in vivo; how it was run: as §1
[25] = Half life in CD1 mouse at 316 umol/kg, ip; type: ADME, organism-based; conditions: in vivo; how it was run: as §1
[26] = test system: HT-29; assay: Antitumor activity against human HT29 cells implanted in CD1 mouse at 316 umol/kg, ip administered 5 mins after irradiation by excision assay relative to radiation alone; type: functional; how it was run: as §3
[27] = Cmax in CD1 mouse at 562 umol/kg, ip; type: ADME, organism-based; set-up: dose 562 umol/kg, route intraperitoneal; conditions: in vivo; how it was run: as §1
[28] = Half life in CD1 mouse at 562 umol/kg, ip; type: ADME, organism-based; conditions: in vivo; how it was run: as §1
[29] = test system: HT-29; assay: Antitumor activity against human HT29 cells implanted in CD1 mouse assessed as clonogenic survival at 562 umol/kg, ip after 18 hrs relative to control; type: functional; how it was run: as §2
[30] = test system: HT-29; assay: Antitumor activity against human HT29 cells implanted in CD1 mouse at 562 umol/kg, ip administered 5 mins after irradiation by excision assay relative to radiation alone; type: functional; how it was run: as §3

SMILES	Ratio IC50 [3]	MTD [4]	Ratio IC50 [5]	Activity [8]	IC50 [10]	solubility [11]	IC50 [12]	D [21]	other results
CC(C)Oc1ccc2c(c1)[n+]([O-])c(NCCN(C)C)n[n+]2[O-]	31	1330 µmol/kg	162	22.3 µM·h	3.2 µM	> 55 mM	6.2 µM	–	AUC [1]: 102 µM·h; LCK [2]: -0.17; LCK [6]: 0.53; half-life [7]: 26.1 min; Cmax [9]: 123 µM
CCOc1ccc2c(c1)[n+]([O-])c(NCCN1CCCCC1)n[n+]2[O-]	169	316 µmol/kg	116	36.3 µM·h	1.7 µM	> 49 mM	2.2 µM	–	Cmax [13]: 9.8 µM; AUC [14]: 10.7 µM·h; half-life [15]: 40.1 min
CCc1ccc2c(c1)[n+]([O-])c(NCCCN1CCOCC1)n[n+]2[O-]	66	1000 µmol/kg	>36	56.5 µM·h	5.6 µM	55 mM	10.4 µM	–	AUC [16]: 94.8 µM·h; LCK [17]: 0.82; Cmax [18]: 139 µM; LCK [19]: 0.13; half-life [20]: 24.9 min
Cc1ccc2c(c1)[n+]([O-])c(NCCN1CCCCC1)n[n+]2[O-]	75	237 µmol/kg	58	9.4 µM·h	2.2 µM	45 mM	4 µM	7.49e-07 cm²/s	Cmax [13]: 14.9 µM; AUC [14]: 13.8 µM·h; half-life [15]: 16.6 min
CCCN(CCC)CCNc1n[n+]([O-])c2ccccc2[n+]1[O-]	68	316 µmol/kg	82	3.9 µM·h	2 µM	> 25 mM	1.7 µM	1.71e-06 cm²/s	LCK [22]: 0.01; fraction unbound [23]: 0.023; Cmax [24]: 17 µM; half-life [25]: 11.8 min; LCK [26]: 0.25
CCOc1ccc2c(c1)[n+]([O-])c(NCCN(C)C)n[n+]2[O-]	245	1000 µmol/kg	121	50.1 µM·h	0.8 µM	> 50 mM	2.6 µM	–	AUC [16]: 82.3 µM·h; LCK [17]: 0.83; Cmax [18]: 85.7 µM; LCK [19]: 0.09; half-life [20]: 31.6 min
Cc1ccc2c(c1)[n+]([O-])c(NCCN(C)C)n[n+]2[O-]	200	562 µmol/kg	159	6.3 µM·h	1.1 µM	> 51 mM	1.9 µM	3.99e-07 cm²/s	fraction unbound [23]: 0.04; Cmax [27]: 104 µM; half-life [28]: 22.5 min; LCK [29]: 0.07; LCK [30]: 1
